# Laboratory results from ChEMBL document CHEMBL4130485, “Inhibitors of Yellow Fever Virus replication based on 1,3,5-triphenyl-4,5-dihydropyrazole scaffold: Design, synthesis and antiviral evaluation” (Eur J Med Chem, 2017).
# How the values were obtained:
# [1] = Cytotoxicity against African green monkey Vero 76 cells assessed as decrease in cell viability after 48 to 96 hrs by MTT assay; type: cell-based; settings: chlorocebus sabaeus
# In short: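 Vero 76 cells seeded at 5×10^5 cells/mL in D-MEM with 10% FBS and incubated with serial compound dilutions at 37 °C, 5% CO2. Viability read by MTT after 48–96 h. CC50 by linear regression versus untreated controls.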
# [2] = test system: Vesicular stomatitis Indiana virus; assay: Antiviral activity against Vesicular stomatitis virus Indiana ATCC VR 158 infected in African green monkey Vero 76 cells assessed as protection against virus-induced cytopathic effect after 2 days by crystal violet staining-based plaque reduction assay; type: functional, organism-based; settings: ATCC VR 158, Vero 76, 48 h
# [3] = Cytotoxicity against human MT4 cells assessed as decrease in cell viability after 96 hrs by MTT assay; type: cell-based
# In short: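 Exponentially growing MT-4 cells seeded at 1×10^5 cells/mL in RPMI-1640 with 10% FBS and incubated with serial compound dilutions at 37 °C, 5% CO2. Viability read by MTT after 96 h. CC50 by linear regression versus untreated controls.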
# [4] = Antiviral activity against Human enterovirus B Faulkner ATCC VR 185 infected in African green monkey Vero 76 cells assessed as protection against virus-induced cytopathic effect after 3 days by crystal violet staining-based plaque reduction assay; type: functional, cell-based; settings: Faulkner ATCC VR 185, Vero 76, 72 h
# [5] = test system: Yellow fever virus; assay: Potency index, ratio of azauridine EC50 to compound EC50 for Yellow fever virus 17D vaccine (Stamaril Pasteur J07B01); type: functional
# [6] = test system: Human alphaherpesvirus 1; assay: Antiviral activity against Human herpesvirus 1 KOS ATCC VR 1493 infected in African green monkey Vero 76 cells assessed as protection against virus-induced cytopathic effect after 3 days by crystal violet staining-based plaque reduction assay; type: functional, organism-based; settings: Human alphaherpesvirus 1, KOS, Vero 76, 72 h
# [7] = test system: Human immunodeficiency virus 1; assay: Antiviral activity against HIV1 3B infected in human MT4 cells assessed as protection against virus-induced cytopathic effect after 4 days by MTT assay; type: functional, organism-based; settings: Human immunodeficiency virus 1, 3B, MT4, 96 h
# In short: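 MT-4 cells (1×10^4/well) in RPMI with serial compound dilutions, infected with 100 CCID50 HIV-1 (m.o.i. 0.01). Viability read by MTT after 4 days at 37 °C. EC50 for 50% protection from cytopathicity obtained by linear regression versus untreated controls; mean of three determinations.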
# [8] = test system: Yellow fever virus; assay: Antiviral activity against Yellow fever virus 17D vaccine (Stamaril Pasteur J07B01) infected in golden hamster BHK21 cells assessed as protection against virus-induced cytopathic effect after 3 to 4 days by MTT assay; type: functional, organism-based; settings: BHK-21
# In short: (§1)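 BHK-21 cells (MDBK for BVDV) seeded at 5×10^4 (BHK) or 3×10^4 (MDBK) cells/well and grown overnight to confluence. Infected at m.o.i. 0.01 in maintenance MEM-Earle with 0.5% inactivated FBS. Serial compound dilutions added 2 h later (final 100, 20, 4, 0.8 µM; DMSO ≤0.1%). Viability read by MTT after 3–4 days at 37 °C. EC50 obtained by linear regression against untreated controls; mean of three determinations.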
# [9] = test system: Human orthopneumovirus; assay: Antiviral activity against Human respiratory syncytial virus A2 ATCC VR 1540 infected in African green monkey Vero 76 cells assessed as protection against virus-induced cytopathic effect after 5 days by crystal violet staining-based plaque reduction assay; type: functional, organism-based; settings: ATCC VR 1540, Vero 76, 120 h
# [10] = test system: Vaccinia virus; assay: Antiviral activity against Vaccinia virus Lister ATCC VR 1549 infected in African green monkey Vero 76 cells assessed as protection against virus-induced cytopathic effect after 3 days by crystal violet staining-based plaque reduction assay; type: functional, organism-based; settings: Orthopoxvirus vaccinia, ATCC VR 1549, Vero 76, 72 h
# [11] = Cytotoxicity against golden hamster BHK21 cells assessed as decrease in cell viability after 72 hrs by MTT assay; type: cell-based, Mesocricetus auratus, BHK-21
# In short: (§2)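 Uninfected MDBK (6×10^5 cells/mL, 10% horse serum) or BHK (1×10^6 cells/mL, 10% FBS) cells in MEM-Earle with serial compound dilutions at 37 °C, 5% CO2, run in parallel with the antiviral assays. Viability read by MTT after 72 h. CC50 by linear regression; mean of three determinations.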
# [12] = test system: Enterovirus C; assay: Antiviral activity against Enterovirus C Sabin […] infected in African green monkey Vero 76 cells assessed as protection against virus-induced cytopathic effect after 2 days by crystal violet staining-based plaque reduction assay; type: functional, organism-based; settings: Vero 76, 48 h
# [13] = Cytotoxicity against bovine MDBK cells assessed as decrease in cell viability after 72 hrs by MTT assay; type: cell-based, Bos taurus; settings: cattle; in short: as §2
# [14] = test system: Mammalian orthoreovirus 1; assay: Antiviral activity against Reovirus 1 infected in golden hamster BHK21 cells assessed as protection against virus-induced cytopathic effect after 3 to 4 days by MTT assay; type: functional, organism-based; settings: Mammalian orthoreovirus 1, BHK-21; in short: as §1
# [15] = test system: Bovine viral diarrhea virus 1; assay: Antiviral activity against Bovine viral diarrhea virus NADL ATCC VR 534 infected in bovine MDBK cells assessed as protection against virus-induced cytopathic effect after 3 to 4 days by MTT assay; type: functional, organism-based, Bovine viral diarrhea virus 1-NADL; settings: Bovine viral diarrhea virus isolates and strains, ATCC VR 534, MDBK; in short: as §1
# [16] = Selectivity index, ratio of CC50 for golden hamster BHK21 cells to EC50 for Yellow fever virus 17D; type: toxicity; settings: read-out: Ratio CC50/EC50
# In short: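 Selectivity index calculated as BHK-21 CC50 divided by YFV EC50, both from MTT assays.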
# [17] = test system: dengue virus type 2; assay: Antiviral activity against Dengue virus type 2 clinical isolate infected in golden hamster BHK21 cells assessed as protection against virus-induced cytopathic effect after 3 to 4 days by MTT assay; type: functional, organism-based; settings: BHK-21; in short: as §1
# [18] = test system: West Nile virus; assay: Antiviral activity against West Nile virus clinical isolate infected in golden hamster BHK21 cells assessed as protection against virus-induced cytopathic effect after 3 to 4 days by MTT assay; type: functional, organism-based; settings: BHK-21; in short: as §1
Structure (SMILES),CC50 [1],EC50 [2],CC50 at 96 h [3],EC50 [4],Ratio EC50 [5],EC50 [6],EC50 [7],EC50 [8],EC50 [9],EC50 [10],CC50 at 72 h [11],EC50 [12],CC50 at 72 h [13],EC50 [14],EC50 [15],selectivity ratio [16],EC50 [17],EC50 [18]
COc1c(C)c2c(c(O)c1C/C=C(\C)CCC(=O)O)C(=O)OC2 [MYCOPHENOLIC ACID],9 µM,,,,,,,,,,,,,,,,,
NS(=O)(=O)c1ccc(N2N=C(c3ccccc3)CC2c2ccccc2F)cc1 (stereo unspecified),28 µM,> 28 µM,42 µM,> 28 µM,10,> 28 µM,> 42 µM,> 21 µM,> 28 µM,> 28 µM,21 µM,> 28 µM,19 µM,> 21 µM,> 19 µM,,,
Cc1ccc(C2CC(c3ccccc3)=NN2c2ccc(S(N)(=O)=O)cc2)cc1 (stereo unspecified),20 µM,> 20 µM,40 µM,> 20 µM,10,> 20 µM,> 40 µM,2.2 µM,> 20 µM,> 20 µM,7 to 8 µM,> 20 µM,32 µM,> 7 µM,> 32 µM,3.6,> 8 µM,> 8 µM
NS(=O)(=O)c1ccc(N2N=C(c3ccccc3)CC2c2ccccc2)cc1 (stereo unspecified),22 µM,> 22 µM,42 µM,> 22 µM,10,> 22 µM,> 42 µM,> 15 µM,> 22 µM,> 22 µM,15 µM,> 22 µM,16 µM,> 15 µM,> 16 µM,,,
NS(=O)(=O)c1ccc(N2N=C(c3ccc(Oc4ccccc4)cc3)CC2c2ccc(Cl)cc2)cc1 (stereo unspecified),88 µM,> 88 µM,9 µM,> 88 µM,10,> 88 µM,> 9 µM,1.9 µM,> 88 µM,> 88 µM,7 to 8 µM,> 88 µM,19 µM,> 7 µM,> 19 µM,4.2,> 8 µM,> 8 µM
NS(=O)(=O)c1ccc(N2N=C(c3ccccc3)CC2c2ccc(F)cc2)cc1 (stereo unspecified),23 µM,> 23 µM,45 µM,> 23 µM,10,> 23 µM,> 45 µM,2.6 µM,> 23 µM,> 23 µM,12 to 13 µM,> 23 µM,18 µM,> 12 µM,> 18 µM,5,> 13 µM,> 13 µM
NS(=O)(=O)c1ccc(N2N=C(c3ccccc3)CC2c2ccc(Cl)cc2)cc1 (stereo unspecified),21 µM,> 21 µM,36 µM,> 21 µM,10,> 21 µM,> 36 µM,> 32 µM,> 21 µM,> 21 µM,32 µM,> 21 µM,11 µM,> 32 µM,> 11 µM,,,
NS(=O)(=O)c1ccc(N2N=C(c3ccc(Oc4ccccc4)cc3)CC2c2cccc(Cl)c2)cc1 (stereo unspecified),88 µM,> 88 µM,8 µM,> 88 µM,10,> 88 µM,> 8 µM,2.2 µM,> 88 µM,> 88 µM,9 to 10 µM,> 88 µM,6 µM,> 9 µM,> 6 µM,4.5,> 10 µM,> 10 µM
Cc1ccccc1C1CC(c2ccc(OCc3ccccc3)cc2)=NN1c1ccc(S(N)(=O)=O)cc1 (stereo unspecified),100 µM,> 100 µM,≥ 100 µM,> 100 µM,10,> 100 µM,> 100 µM,1.8 µM,> 100 µM,> 100 µM,20 to 22 µM,> 100 µM,> 100 µM,> 20 µM,> 100 µM,12.2,> 22 µM,> 22 µM
Nc1nc2c(ncn2COCCO)c(=O)[nH]1 [ACYCLOVIR],> 100 µM,,,,,1.8 µM,,,,,,,,,,,,
NS(=O)(=O)c1ccc(N2N=C(c3ccccc3)CC2c2cccc(F)c2)cc1 (stereo unspecified),24 µM,> 24 µM,44 µM,> 24 µM,10,> 24 µM,13 µM,≥ 15 µM,> 24 µM,> 24 µM,15 µM,> 24 µM,20 µM,> 15 µM,> 20 µM,,,
NS(=O)(=O)c1ccc(N2N=C(c3ccccc3)CC2c2ccccc2Cl)cc1 (stereo unspecified),26 µM,> 26 µM,44 µM,> 26 µM,10,> 26 µM,> 44 µM,2.4 µM,> 26 µM,> 26 µM,13 to 14 µM,> 26 µM,9 µM,> 13 µM,> 9 µM,5.8,> 14 µM,> 14 µM
C[C@@]1(O)[C@H](O)[C@@H](CO)O[C@H]1n1cnc2c(=O)[nH]c(N)nc21 [2'-B-METHYL-GUANOSINE],,,,,,,,,,,,,,,,,1.7 µM,0.8 µM
Cc1ccccc1C1CC(c2ccccc2)=NN1c1ccc(S(N)(=O)=O)cc1 (stereo unspecified),24 µM,> 24 µM,43 µM,> 24 µM,10,> 24 µM,> 43 µM,2.2 µM,> 24 µM,> 24 µM,14 µM,> 24 µM,18 µM,> 14 µM,> 18 µM,6.4,> 14 µM,> 14 µM
Cc1cccc(C2CC(c3ccccc3)=NN2c2ccc(S(N)(=O)=O)cc2)c1 (stereo unspecified),25 µM,> 25 µM,37 µM,> 25 µM,10,> 25 µM,> 37 µM,> 25 µM,> 25 µM,> 25 µM,25 µM,> 25 µM,23 µM,> 25 µM,> 23 µM,,,
